Screens (PubChem)
INS promoter act: activators of insulin promoter-driven GFP, primary screen, imaging, TRM-6 cells, eGFP reporter, cell count. plate-scaled: unstimulated 0, stimulated control 100. activation, % at 2 µM. 130,000 tested, 0.81% active;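 active means activation at 2 µM above a set limit, confirmed on inspection of the cell images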;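 further: share of cells whose green reporter signal exceeds an intensity cutoff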
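material = TRM-6 human fetal islet cells, insulin promoter–eGFP reporter | input = 1,000 TRM-6 cells seeded per well | benchmarks = stimulated versus unstimulated wells as plate controls | measured by = automated fluorescence imaging of paraformaldehyde-fixed, Hoechst-counterstained cells, green channel | schedule = compound exposure 48 h, 37 °C | reagent = tamoxifen at 0.75 µM added at seeding for reporter induction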
* hit, by the source's call. This excerpt belongs to a sample that is enriched for hits.

SMILES	INS promoter act
COc1ccc(NC(=O)CSc2ccc3c4c(cccc24)C(=O)c2ccccc2-3)cc1	111
CC(C)c1ccc(NC(=O)C(c2ccccc2)N2CC(=O)Nc3ccccc32)cc1 (centres undefined)	5
CCCNC(=O)CN1C(=O)NC(CCc2ccccc2)C1=O (centres undefined)	-73
Cn1c(=O)c2c(nc3sccn32)n(C)c1=O	-8
CCN(CC)CCn1c(N)cc(=O)[nH]c1=O	0
CCOC(=O)Cn1c(=O)sc2ccccc21	0
Cc1ccc(NC2=NC(=S)N(CC#N)C23CCCCC3)cc1	6
CCCCC/C(=N\NC(=O)CCC(=O)NCc1ccccc1)c1ccccc1	371*
O=C(CSc1ncn[nH]1)NC1CCCc2ccccc21 (centres undefined)	0
CC(C)[C@H](NC(=O)[C@H](CC(=O)O)NC(=O)[C@H](CCCCN)NC(=O)[C@@H](N)CCCN=C(N)N)C(=O)N[C@@H](Cc1ccc(O)cc1)C(=O)O	9
O=C(c1ccc(Cl)c(S(=O)(=O)N2CCCCCC2)c1)N1CCN(c2ccccc2O)CC1	0
CC(=O)Nc1ccc(NC(=O)COC(=O)Cc2cccs2)cc1	0
CCOc1ccc(CC(=O)C2=C(N3CCOCC3)CC(C)(C)CC2=O)cc1OCC	6
FC(F)(F)C(Oc1nc(Nc2ccc(Cl)cc2)nc(N2CCOCC2)n1)C(F)(F)F	279
Cc1cc(NC(=O)C(=O)c2cn(C)c3ccccc23)no1	-7
COc1ccc(C(=O)N(C)c2c(C)n(C)n(-c3ccccc3)c2=O)cc1OC	0
C/C(=N\NC(=O)CSc1nc(C)cc(C)n1)c1cccs1	-3
O=C(NC1CCCCC1)c1cc([N+](=O)[O-])ccc1N1CCCCC1	8
CCc1ccc(N(C(=O)c2ccco2)C(C(=O)NC2CCCC2)c2ccco2)cc1 (centres undefined)	3
Cc1nnc(SCc2cccc([N+](=O)[O-])c2)[nH]c1=O	7
Nc1nc2nc(-c3ccc(OCc4ccccc4)cc3)cc(C(F)(F)F)n2n1	-3
CC(=O)c1cccc(NC(=O)c2ccc(C)o2)c1	-8
Cc1c2c(c(C)n1C)C(C(=O)NC1CCCCC1)N(Cc1ccccc1)C2=O (centres undefined)	0
COc1ccc(CCn2ccc(O)c(Cc3c(F)cccc3Cl)c2=O)cc1OC	0
CC(C)Cn1c(NCCO)nc2ccccc21	-3
SMILES	INS promoter act
COC(=O)CC(c1ccc(C(C)C)cc1)n1cccc1 (centres undefined)	7
CN(C)S(=O)(=O)c1ccc(N2CCCC2)c(C(=O)Nc2nc(-c3ccc(F)c(F)c3)cs2)c1	414*
Cc1cc(Nc2ccccc2C(=O)O)nc2nc3ccccc3c(=O)n12	146*
CC(C)CNC(=O)c1ccc(COc2ccc(Cl)cc2Cl)o1	-8
CC(C)C(c1nnnn1C1CCCCC1)N1CCN(c2ncccn2)CC1 (centres undefined)	-3
CC1(C)N=C(N)NC(Nc2ccccc2)=N1	0
Cc1nnc(NC(=O)CSc2ncnc3c2cnn3-c2ccccc2C)s1	147*
O=C1CSCN1c1ccc(Cl)cc1	0
Cc1nnc(SCC(=O)Nc2ccc(Cl)cn2)s1	5
O=C(O)c1ccc(NC(=O)C2(c3ccccc3)CCOCC2)cc1	494*
Cc1cccc(NC(=O)CCSc2nnc(Cc3ccccc3)o2)c1	9
N#C/C(=C\c1ccc(OC(=O)c2ccc(Br)s2)cc1)c1nc2ccccc2[nH]1	9
C=CCn1c(SCCN2CCCC2)nc2c([nH]c3ccccc32)c1=O	-8
O=C(COC(=O)CCc1nc2ccccc2c(=O)[nH]1)NC(=O)NC1CCCC1	-7
O=[N+]([O-])/C=C/c1cn(Cc2ccc(Cl)cc2)c2ccccc12	-3
Cc1ccc(C(=O)NC(=S)NCc2ccco2)cc1	8
CCc1ccc(-c2nnn(CCC(=O)OC)n2)cc1	-6
COc1cc(/C=C2\C(=O)N(CCC#N)N=C2C)ccc1OCC(=O)Nc1ccccc1	-3
NC(=O)[C@@H]1CCCNc2c(I)cc([N+](=O)[O-])cc2C(=O)N[C@@H](Cc2ccccc2)C(=O)N[C@@H](Cc2cnc[nH]2)C(=O)N1	285*
O=C(c1cc2sccc2n1Cc1ccccc1)N1CCc2ccccc21	0
Cc1cc(NS(=O)(=O)c2ccc(NC(=O)NC(C)(C(F)(F)F)C(F)(F)F)cc2)no1	-4
CCOCCCNC(=O)CN(Cc1ccc(Cl)cc1)S(C)(=O)=O	189
Cc1cc(C)n(-c2nc3c(c(=O)n(C)c(=O)n3C)n2CC(O)COc2ccccc2C)n1 (centres undefined)	-77
CCN(CC)S(=O)(=O)c1cccc(C(=O)Nc2sc3c(c2C(N)=O)CCCC3)c1	-5
CCC(C)n1ncn(-c2ccc(N3CCN(c4ccc(OC)cc4)CC3)cc2)c1=O (centres undefined)	-3
SMILES	INS promoter act
Cc1cc(NS(=O)(=O)c2ccc(NC(=O)CCCOc3ccc(Cl)cc3)cc2)no1	127*
Cc1onc(-c2ccccc2Cl)c1C(=O)Nc1ncn[nH]1	-4
N#C/C(=C/c1ccc(N2CCCCC2)o1)C(=O)Nc1ccc(Cl)cc1	270*
CC1=C(C(=O)OCc2ccccc2)C(c2ccccc2OC(F)F)NC(=O)N1 (centres undefined)	300*
Cc1cccc(Nc2nnc(-c3ccc(N4CCOCC4)c([N+](=O)[O-])c3)c3ccccc23)c1	-8
O=C(c1ccc(S(=O)(=O)c2ccccc2)cc1)N1CCc2ccccc2C1	6
S=C(NC1CCCCC1)N1CCN(C/C=C/c2ccccc2)CC1	-7
COc1ccc(-c2cc(C(F)(F)F)nc(SCC(=O)NCc3cccs3)n2)cc1OC	-6
COC(=O)C1=C(C)N(c2cccc(C(C)=O)c2)C(=O)C1	475*
Cc1c(O)c(=O)ccn1Cc1ccccc1	257*
CCC(=O)N(Cc1cc2cc(OC)ccc2[nH]c1=O)c1ccc(C)cc1C	236*
O=C(O)CCC(=O)NNC(=O)CCC(=O)NCc1ccccc1	0
C=CCn1c(SCCOc2ccc(OC)cc2)nnc1C(C)NC(=O)c1ccc(OC)cc1 (centres undefined)	10
COc1ccc(Cl)cc1NC(=O)c1ccccc1C	-3
CSc1nsc(SC)c1C(=O)Nc1ccc(C)cc1	5
CCOC(=O)c1cc2sc(C)cc2n1CC(=O)NCc1ccc(F)cc1	-82
c1ccc(CN2CCOCC2)cc1	-9
Cc1ccc(CCNC(=O)CCc2nc3ccccc3[nH]2)cc1	5
O=C(O)C1CC=CCC1C(=O)NC1CCCCC1 (centres undefined)	0
CC12CCC(C(=O)N3CCc4ccccc43)(CC1=O)C2(C)C (centres undefined)	514*
Cc1cc(C)nc(SCC(=O)n2c3c(c4ccccc42)CCCC3)n1	-8
Clc1ccc(-c2nnc(-c3ccccc3)o2)c(Cl)c1	115
CCOC(=O)N1CCC(=NNC(=O)c2cc3ccccc3cc2O)CC1	8
COc1ccc(-c2nc(CS(=O)CC(=O)NCCCN3CC(C)CC(C)C3)c(C)o2)cc1OC (centres undefined)	-7
O=C(NCc1ccco1)c1cnn2c(C(F)F)cc(-c3ccccc3)nc12	-10
SMILES	INS promoter act
CCOC(=O)c1oc2ccc(CNC(C)(C)C)c(Cl)c2c1C	431*
CCN(CC)c1ccc(NC(=O)Nc2ccc(C(C)=O)cc2)cc1	2
COc1ccc(C(=O)O/N=C(\N)c2ccncc2)cc1OC	-7
Cc1ccc(S(=O)(=O)N2CCOCC2)cc1C(=O)Nc1c(C)n(C)n(-c2ccccc2)c1=O	8
NS(=O)(=O)c1ccc(CCNC(=O)CSc2nc3ccsc3c(=O)n2CCCCC(=O)O)cc1	-7
O=C1NC(=O)C2(COC(c3ccccc3Cl)OC2)S1 (centres undefined)	0
